Consider 15 compounds from ChEMBL document CHEMBL1122743, “Structure-activity relationship study of the inhibition of adrenal cortical 11 beta-hydroxylase by new metyrapone analogues” (J Med Chem, 1984).

pIC50: −log10 of the molar value. Where only a bound is given, the exact number is not on record here.

As a reminder, the pIC50 is the IC50 on a negative log10 scale, so that one unit is a factor of ten.

For the experiment, the target named is T1, Cytochrome P450 11B1, mitochondrial (Bos taurus, UniProt P15150).
T1 sequence (P15150 whole entry): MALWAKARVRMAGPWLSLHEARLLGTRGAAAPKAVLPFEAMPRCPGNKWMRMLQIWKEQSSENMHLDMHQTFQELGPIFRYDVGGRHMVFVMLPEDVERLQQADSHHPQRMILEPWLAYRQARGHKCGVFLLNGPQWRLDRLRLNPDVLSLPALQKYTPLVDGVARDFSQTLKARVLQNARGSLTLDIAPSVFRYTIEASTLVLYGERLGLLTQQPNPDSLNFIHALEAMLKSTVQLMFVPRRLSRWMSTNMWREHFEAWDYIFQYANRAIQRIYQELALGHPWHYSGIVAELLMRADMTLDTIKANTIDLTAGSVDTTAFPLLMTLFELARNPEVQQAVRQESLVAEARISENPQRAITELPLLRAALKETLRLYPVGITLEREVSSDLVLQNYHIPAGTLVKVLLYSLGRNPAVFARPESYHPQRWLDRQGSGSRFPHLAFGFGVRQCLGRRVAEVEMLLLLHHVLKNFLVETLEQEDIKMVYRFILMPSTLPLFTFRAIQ
Nature of the experiment: Evaluated for inhibition of bovine adrenal cortical mitochondrial 11 beta-hydroxylase. In kind it is functional. An outline of the steps:
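Crude lyophilized, defatted adrenal cortical mitochondria (300 µg) plus 15.0 µM purified adrenodoxin, in 0.50 mL of 50 mM potassium phosphate pH 7.40. Additions: 200 µM DOC with [3H]DOC tracer, 16 mM MgCl2, 4.6% propylene glycol, inhibitor (final 1% ethanol). Preincubated 5 min at 37 °C, then started with 1.5 mM NADPH. Products extracted into CH2Cl2, separated by TLC, counted by scintillation. Percent inhibition versus 1% ethanol controls; duplicates.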
Regarding `CC(C)(c1cccnc1)C(I)c1cccnc1` (stereo not given), the pIC50 is 5.27.
The compound `CC(C)(Cc1ccccc1)c1cccnc1` gave a pIC50 of 6.18.
The compound `CC(C)(c1cccnc1)C(Cl)c1ccccc1` (stereo not given) gave a pIC50 of 5.79.
Turning to `CC(C)(c1cccnc1)C(N)c1cccnc1` (stereo not given), the pIC50 was < 3.00.
For `CC(=O)NC(c1cccnc1)C(C)(C)c1cccnc1` (stereo not given), the pIC50 was 4.06.
As for `CC(C(=O)c1ccccc1)c1cccnc1` (stereo not given), the figure is 5.11; as for `O=C(Cc1cccnc1)c1ccccc1`, 3.80; as for `CC(C)(C(=O)c1cccnc1)c1cccnc1` [METYRAPONE], 5.11.
The compound `CC(C)(c1cccnc1)C(Cl)c1cccnc1` (stereo not given) gave a pIC50 of 5.14.
As for `COC(c1cccnc1)C(C)(C)c1cccnc1` (stereo not given), the figure is 5.14; as for `CC(C)(C(=NO)c1cccnc1)c1cccnc1`, 5.32; as for `CC(C)(Cc1cccnc1)c1cccnc1`, 5.58.
`CC(C)(c1cccnc1)C(O)c1ccccc1` (stereo not given) had a pIC50 of 5.82.
In turn, `CC(C)(c1cccnc1)C(O)c1cccnc1` (stereo not given) [METYRAPOL] had a negative-log IC50 (pIC50) of 5.15. Against the preceding compound, the pIC50 is 0.67 log units lower.
Compound `CC(C)(C(=O)c1ccccc1)c1cccnc1` had a negative-log IC50 (pIC50) of 5.48.
